Compounds with a hit are over-represented: about 3.4% of the library has one in this group of screens.
Redox H2O2 prof – compounds producing H2O2 with reducing agent – biochemical, NIH compound library profiling, artefact control for MLSCN library redox annotation, primary screen | DTT-dependent redox cycling H2O2, phenol red/HRP absorbance; 100% = 100 µM peroxide control, 0% = buffer | activation, % at 10 µM | hit rate 0.03% among 200,000 | AID 878;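 active = activation of at least 50% relative to the plate's high and low controls in the primary single-dose screen; inactive = activation below 50%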;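 note: compound incubated with DTT at 0.8 mM final as the reducing agent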
PKD1 inh – blocks activity of human protein kinase D1; Q15139; PKD1 kinase fluorescence polarization assay; AID 797; hit rate 0.056% among 200,000; inhibition, % (no concentration beside the values); in the data active = inhibition above about 50%
KCC2 mod – KCC2 (human) Cl- transport modulation. Q9H2X9. KCC2 cells, thallium flux FluoZin-2 fluorescence. B-score of Tl+ flux slope (higher = more flux/activation; lower = inhibition) at 10 µM. hit rate 2.2% among 190,000. AID 1456;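 active = thallium flux slope and its plate-corrected score both differing from the plate sample mean at a set confidence after two filtering rounds, in either direction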;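 note: slope of fluorescence scaled to starting intensity during 10 to 20 s after thallium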
Target sequence (Q9H2X9 whole entry, looked up): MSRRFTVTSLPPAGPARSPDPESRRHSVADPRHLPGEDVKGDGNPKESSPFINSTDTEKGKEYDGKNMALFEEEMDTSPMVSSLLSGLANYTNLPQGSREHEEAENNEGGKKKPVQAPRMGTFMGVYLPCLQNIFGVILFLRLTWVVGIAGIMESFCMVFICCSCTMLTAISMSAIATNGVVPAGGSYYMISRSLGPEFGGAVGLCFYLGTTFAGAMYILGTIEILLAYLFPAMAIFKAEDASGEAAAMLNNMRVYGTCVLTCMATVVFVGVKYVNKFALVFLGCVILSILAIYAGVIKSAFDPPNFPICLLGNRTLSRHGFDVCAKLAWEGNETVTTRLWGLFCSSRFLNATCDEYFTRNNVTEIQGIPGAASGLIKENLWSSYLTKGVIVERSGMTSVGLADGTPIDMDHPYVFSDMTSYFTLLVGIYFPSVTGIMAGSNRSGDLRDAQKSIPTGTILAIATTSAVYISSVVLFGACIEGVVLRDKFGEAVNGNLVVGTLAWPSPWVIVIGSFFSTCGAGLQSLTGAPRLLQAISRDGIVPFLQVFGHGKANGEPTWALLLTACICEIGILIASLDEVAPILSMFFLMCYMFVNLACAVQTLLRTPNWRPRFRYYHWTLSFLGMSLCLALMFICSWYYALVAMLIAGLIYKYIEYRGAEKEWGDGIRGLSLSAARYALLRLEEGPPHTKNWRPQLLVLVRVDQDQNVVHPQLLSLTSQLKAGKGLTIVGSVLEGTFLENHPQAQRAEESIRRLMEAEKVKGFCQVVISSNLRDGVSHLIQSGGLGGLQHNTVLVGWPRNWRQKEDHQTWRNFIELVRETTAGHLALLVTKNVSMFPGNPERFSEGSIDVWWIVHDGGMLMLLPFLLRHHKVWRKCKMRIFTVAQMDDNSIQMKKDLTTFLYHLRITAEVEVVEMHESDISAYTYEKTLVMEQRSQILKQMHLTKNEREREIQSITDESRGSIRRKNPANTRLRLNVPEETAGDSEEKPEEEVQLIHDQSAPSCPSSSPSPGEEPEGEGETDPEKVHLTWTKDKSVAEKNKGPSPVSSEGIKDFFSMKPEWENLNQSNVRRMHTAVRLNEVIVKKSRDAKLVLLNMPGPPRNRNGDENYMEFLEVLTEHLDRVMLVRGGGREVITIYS
ROMK mod – modulates human ROMK potassium channel activity. P48048. Tet-inducible ROMK, thallium flux fluorescence; actives lie on both sides. B-score at 10 µM. hit rate 2% among 130,000. AID 1918;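 active = signal ratio slope over the read window, or its plate-corrected B-score, at least 3 SD from the plate mean, either direction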;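 note: B-score of the F/F0 ratio slope over 7 to 12 s after thallium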
MDM2 E3 inh – blocks human Mdm2 ubiquitin ligase activity. cell-based MDM2 ubiquitination luciferase reporter, 2 h; 0 = plate control, 100 = twice control, blank-subtracted. signal enhancement, % at 5 µM. hit rate 0.11% among 210,000;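 active = signal enhancement of 30% or more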;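 note: luminescence tracks abundance of the self-degrading MDM2-luciferase fusion protein; higher signal means inhibition of MDM2 E3 ligase activity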
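system = mammalian cells stably expressing self-ubiquitinating, self-degrading MDM2 E3–luciferase fusion | quantity = 2000 cells per well seeded | incubation = 4 h cell settling then 2 h compound exposure, 37 °C | signal = SteadyLite luminescence, 15 min reagent step | benchmarks = plate control and blank wells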
p97 ATPase inh – inhibitors of human p97 ATPase; recombinant p97 ATPase, Kinase-Glo ATP luminescence, 3 h; inhibition, % at 8 µM; hit rate 0.42% among 220,000; AID 1481; in the data active = inhibition above about 15%;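 note: 0% = DMSO vehicle and 100% = wells lacking enzyme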
KCC2 secondary – confirmation of human KCC2 transport modulators; shares compounds with KCC2 mod; HEK293-KCC2, thallium flux, FluoZin2 fluorescence; hits give high values; normalised thallium flux (F/F0 slope) at 10 µM; hit rate 15% among 3,700;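 active = thallium flux slope above the same plate's solvent-only control mean plus 3 SD; inconclusive = the two replicate wells disagree; inactive = no significant difference from solvent-only control wells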
KCC2 bumet counter – thallium flux despite bumetanide block in KCC2 cells, secondary assay 3; hit rate 49% among 3,700; AID 1714; shares compounds with KCC2 mod; normalized thallium flux at 10 µM; HEK293-KCC2 + bumetanide/ouabain, thallium flux FluoZin2; hits give high values;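 active = thallium entry rate above the same plate's blocked-transporter control wells by more than 3 SD; inconclusive = the two repeat wells disagree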;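 note: raw slope of fluorescence over initial fluorescence between 10 and 20 s after thallium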
KCC2 secondary2 – confirmation of human KCC2 transport modulators | hit rate 23% among 3,700 | shares compounds with KCC2 mod | HEK293-KCC2, thallium flux FluoZin2 fluorescence; actives lie on both sides; F/F0 rise rate, 10–20 s post-thallium | normalized thallium flux at 10 µM | AID 1715;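 active = thallium flux slope more than 3 SD above or below the plate's solvent-only control mean, mostly below; inconclusive = the two repeat wells disagreed; inactive = no significant shift from solvent-only controls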;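 note: raw slope with 0.1% DMSO as baseline and bumetanide as block control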
HEK293 Tl flux – parental HEK flux effect, counter-screen; shares compounds with KCC2 mod; HEK293 parental cells, thallium flux FluoZin2, ouabain; baseline-ratio fluorescence slope, 10–20 s after thallium; thallium flux rate (normalised fluorescence) at 10 µM; hit rate 46% among 3,700; AID 1716;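 active = thallium flux rate significantly above the same plate's solvent-only control wells, beyond their mean plus 3 SD; inconclusive = the two replicate wells gave conflicting results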
KCC2 ouabain – confirmation of human KCC2 modulators with ouabain; HEK293-KCC2, thallium flux FluoZin2 fluorescence; bidirectional: low = inhibitor, high = activator; shares compounds with KCC2 mod; hit rate 48% among 3,700; raw Tl+ flux slope (below DMSO = inhibition, above = activation) at 10 µM;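 active = thallium flux slope beyond 3 SD from same-plate DMSO control mean in most replicates, usually higher, sometimes lower; inconclusive = repeat tests gave conflicting results; inactive = no significant difference from controls in most replicates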;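 note: slope of initial-normalized fluorescence between seconds 10 and 20 after thallium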
HEK counter2 – counter-screen for KCC2 modulators: effect in parental HEK293 cells; shares compounds with KCC2 mod; thallium flux FluoZin-2 fluorescence slope; thallium flux slope at 10 µM; hit rate 33% among 3,700;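 active = thallium flux slope above the same plate's solvent-control mean plus 3 SD in both duplicate wells; inconclusive = duplicate wells that disagreed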;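 note: run without ouabain in cells lacking the KCC2 cotransporter; slope of fluorescence scaled to its starting value between 10 and 20 s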
p97 confirm – human p97 ATPase inhibition, confirmation | hit rate 44% among 760 | recombinant p97 ATPase, Kinase-Glo ATP luminescence | inhibition, % at 8 µM | shares compounds with p97 ATPase inh;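 active = percent inhibition of p97 ATPase above a set limit, the primary screen's mean plus 3 SD, cut at about 15% in these data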;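 note: 0% = DMSO wells and 100% = wells lacking p97 protein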
ROMK retest – retested hit modulating human ROMK potassium channel; shares compounds with ROMK mod; ROMK thallium flux, fluorescence ratio; hits give low values; normalized thallium flux (F/F0 slope) at 10 µM; hit rate 54% among 3,000; AID 1917;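 active = Flux at 10 µM at least 3 SD below or above vehicle control mean in one or both replicates; inconclusive = no clear call, values can overlap the other calls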
An asterisk follows results filed as active; ? = inconclusive; . = no result given.

SMILES | Redox H2O2 prof | PKD1 inh | KCC2 mod | ROMK mod | MDM2 E3 inh | p97 ATPase inh | KCC2 secondary | KCC2 bumet counter | KCC2 secondary2 | HEK293 Tl flux | KCC2 ouabain | HEK counter2 | p97 confirm | others
CC(O)CNCCOc1ccccc1OCc1ccccc1 (stereo not given) | -2 | 8 | 0.079 | -1 | 1 | -2 | . | . | . | . | . | . | .
CN(C)S(=O)(=O)c1ccc(C(=O)Nc2nnc(-c3ccco3)o2)cc1 | -1 | -3 | -0.18 | . | 6 | 5 | . | . | . | . | . | . | .
Clc1c(Cl)c(Cl)c2n[nH]nc2c1Cl | . | . | -6.7* | . | -9 | 19* | ? | 0.0051 | ? | 0.0034* | 0.013* | 0.0074* | 15*
CCc1oc2ccccc2c1C(=O)c1cc(Br)c(O)c(Br)c1 | 0 | 10 | -1.6 | 4.6* | -13 | 13 | 0.0067 | 0.019* | 0.022* | 0.011* | ? | ? | . | ROMK retest=0.15*
Cc1ccc(/C=N/NC(=O)c2cccc([N+](=O)[O-])c2)o1 | -1 | -3 | 5.5* | 1.1 | -22 | -6 | 0.01 | 0.011* | 0.033 | 0.012* | 0.023 | 0.011 | .
CCCOc1ccc(N2C(=O)C3ON(c4ccccc4)C(c4ccc(O)c(OC)c4)C3C2=O)cc1 (stereo not given) | 1 | -4 | -1 | 0.052 | -18 | 3 | 0.0055 | 0.0045 | ? | 0.0078 | 0.018 | 0.0096 | .
O=C(NN1C(=O)/C(=C/C=C/c2ccco2)SC1=S)c1ccccc1O | . | . | -3.3* | . | -8 | 55* | 0.0056 | ? | 0.023* | 0.0073 | ? | 0.011 | 21*
CS(=O)(=O)N(CCc1ccccc1)CC(=O)N1CCN(Cc2ccccc2)CC1 | -1 | 4 | -3.2* | -0.72 | -2 | -9 | 0.0063 | 0.0053 | 0.033 | 0.0038 | ? | 0.011 | .
COc1ccc(CCNc2oc(COc3ccccc3F)nc2C#N)cc1OC | 1 | 2 | -4* | -3.2 | 3 | -1 | 0.0061 | ? | 0.026* | 0.0062* | 0.015* | ? | .
CNS(=O)(=O)c1cccc2nsnc12 | 0 | -12 | 0.14 | 1.3 | -1 | 7 | 0.0088 | ? | 0.031 | 0.008 | 0.021 | 0.011 | .
CC(C)(C)C(O)(CC#CCN1CCCC1)c1ccccc1 (stereo not given) | 0 | 3 | 0.0057 | -0.57 | 8 | 6 | . | . | . | . | . | . | .
Cn1c(-c2ccccc2)c(C(=O)CCl)c2ccccc21 | -2 | 1 | -3.9* | -2 | 11 | 34* | 0.0091 | 0.0042 | 0.031 | 0.0051* | 0.016* | 0.0091* | 34*
CSc1nc(-c2ccccc2)nc(SC)c1C(C)=O | 0 | -3 | 1.5 | . | 3 | 0 | . | . | . | . | . | . | .
O=C(COC(=O)c1ccc2ncsc2c1)NC(=O)NCc1ccccc1 | -1 | 4 | -0.75 | -0.94 | -4 | 1 | . | . | . | . | . | . | .
O=C(CSc1ccccc1C(=O)NCc1ccccc1)NC1CCCCCCC1 | 0 | 9 | -4* | . | -16 | -10 | 0.0069 | ? | 0.021* | 0.0067 | ? | 0.011 | .
CCOC(=O)c1[nH]c2ccc(Br)cc2c1NC(=O)CCN1CCC(C(=O)OCC)CC1 | 1 | -4 | -0.0054 | -2.1 | -4 | 18* | 0.0091 | 0.0064 | ? | 0.0078 | 0.018 | 0.011 | 16*
Cc1c(Br)c([N+](=O)[O-])nn1C(C)C(=O)NCc1ccco1 (stereo not given) | 0 | -2 | 1.9 | . | -5 | -3 | . | . | . | . | . | . | .
Cc1ccsc1/C=C/c1ccc2cccc(O)c2n1 | 0 | -1 | 1.4 | 0.38 | -1 | 2 | . | . | . | . | . | . | .
COC(=O)N1N=C(c2ccc(Br)cc2)CC1(O)C(F)(F)F (stereo not given) | 0 | -9 | 0.12 | . | -23 | -1 | . | . | . | . | . | . | .
N#Cc1c(SCC(=O)O)nc(N2CCCCC2)c2c1CCCC2 | 0 | -9 | -3.2* | 0.023 | -22 | 0 | 0.012 | 0.0062 | 0.033 | 0.0064 | 0.02 | 0.011 | .
Nn1c(COc2ccc(Cl)cc2)n[nH]c1=S | -2 | 7 | -3.3* | -0.15 | -12 | 2 | 0.0097 | 0.0072 | ? | 0.0076 | 0.035* | 0.0099 | .
COc1ccc(OC)c2sc(NNC(=O)C3COc4ccccc4O3)nc12 (stereo not given) | 10 | -1 | . | 0.63 | -9 | 3 | . | . | . | . | . | . | .
Cc1cccc2cc3c(nc12)SC(=NCC1CCCO1)N(Cc1ccco1)C3 (stereo not given) | 1 | -2 | 1.3 | . | -8 | 3 | . | . | . | . | . | . | .
COc1ccc(C(=O)NNC(=O)C(=O)NCc2ccccc2)cc1 | -1 | -2 | . | . | 5 | 5 | 0.016 | 0.019* | 0.029 | 0.017* | 0.022* | 0.018* | .
CCn1c(SCC(=O)Nc2nc3ccc(OC)cc3s2)nc2c1c(=O)n(C)c(=O)n2C | -1 | 18 | -1.6 | . | 21 | 2 | . | . | . | . | . | . | . | ROMK retest=?
CN1CCN(C(=O)c2cc(COc3c(F)cccc3F)on2)CC1c1ccccc1 (stereo not given) | -1 | -2 | -4* | . | -10 | -4 | 0.0071 | 0.0047 | 0.033 | 0.0067 | 0.015* | 0.012 | .
Cc1nn(C(=O)c2nn(C)cc2[N+](=O)[O-])c(C)c1Cl | -2 | -5 | 1.3 | -1.3 | -1 | -4 | . | . | . | . | . | . | .
CCCCC(=Nc1ccc(N)cc1)C1=C(O)C(C(=O)OC)C(C)(C)CC1=O (stereo not given) | -2 | -5 | -0.18 | -0.12 | -15 | 18* | . | . | . | . | . | . | 9
O=C(NCCCn1ncc2ccccc21)c1cc(COc2c(F)cccc2F)on1 | 0 | -5 | -5.9* | 0.24 | 0 | 1 | 0.016 | ? | 0.022* | 0.0068 | 0.012* | 0.0099 | .
CC(=O)c1ccc(N2CCN(C(=O)c3cccc(Oc4ccccc4)c3)CC2)cc1 | -1 | -3 | -4 | -2 | 3 | -8 | . | . | . | . | . | . | . | ROMK retest=0.081

Source: PubChem BioAssay (several laboratories)
